We go through 16 compounds from article PMC8419108 (Molecular Cancer Therapeutics, 2021).

Test [1] has as its target KRAS^Q61R/CRAF^WT interaction (Homo sapiens, UniProt P01116+P04049, Q61R). Description: NanoBRET assay of Halo-KRAS^Q61R/Nano-CRAF^WT binding in live 293FT cells. Type of test: cell-based.
The subject of test [2] is MCF10A cells stably expressing Halo-KRAS^G12V. Description: Immunoblot analysis of cell signaling in KRAS^G12V-MCF10A cells. In kind it is cell-based. To be noted: 1 hour treatment.
The test system of test [3] is RAS-deficient MEFs reconstituted with KRAS^Q61R. Description: Immunoblot/immunoprecipitation analysis of cell signaling in KRAS^Q61R MEFs. In kind it is cell-based, mouse. The procedure, abridged: (§1)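 RAS-deficient MEFs reconstituted with KRAS^Q61R or BRAF^V600E were grown in DMEM with 10% FBS at 37°C, 5% CO₂. Cells were plated at about 70% confluency and treated 48 h later for 1 h. They were lysed in NP-40 buffer (pH 8.0) for 15 min at 4°C, equalised by Bradford, and immunoblotted for pERK and total ERK. Blots are representative of ≥2 independent experiments.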

Test [4] deals with RAS-deficient MEFs reconstituted with BRAF^V600E. Description: Immunoblot analysis of cell signaling in BRAF^V600E MEFs. Type of test: cell-based, mouse. The note with it: 1 hour treatment. The procedure, abridged: as §1
For the next test, the target named is KRAS^G12D (Homo sapiens, UniProt P01116, G12D). Description: SPR binding to captured avi-KRAS^G12D-GppNHp. To be noted: GppNHp-loaded KRAS^G12D; 100–1.56 μmol/L. The procedure, abridged: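 Avi-KRAS^G12D (aa 2–188) loaded with GppNHp was captured on a Neutravidin-coupled CM5 chip in a Biacore S200. Compounds were injected as a 2-fold series from 100 to 1.56 µmol/L over 2,300 RU, or singly at 100 µmol/L over 3,800 RU. Buffer was HEPES pH 7.5 with NaCl, Tween 20, MgCl₂ and 2.5% DMSO. Reference-cell and buffer responses were subtracted, with DMSO-mismatch correction.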

The next test concerns the target CRAF-RBD (Homo sapiens, UniProt P04049). Description: SPR binding to captured avi-CRAF-RBD. The note with it: 100–1.56 μmol/L. The method, boiled down: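 Avi-tagged CRAF-RBD (aa 52–131) was captured on a Neutravidin-coupled CM5 chip in a Biacore S200. A 2-fold series from 100 to 1.56 µmol/L was injected over 1,785 RU, and single 100 µmol/L doses over 3,000 RU. Reference-cell and buffer responses were subtracted, and DMSO mismatches were corrected with a standard curve.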

The next test has as its system KRAS^G12V or CRAF-RBD. Description: SPR analysis, result summarised over both targets. Type of test: binding. The note with it: single dose 100 μmol/L or dose-response 100–1.56 μmol/L.

In test [1], `CCOc1nc2cccc(C(=O)OC(C)OC(=O)OC3CCCCC3)c2n1Cc1ccc(-c2ccccc2-c2nnn[nH]2)cc1` (centres unmarked) [Candesartan cilexetil] came in with a 50% inhibitory concentration (IC50) of 5.4 µM.

Regarding `CC(C)=CCC[C@]1(C)C=Cc2c(O)c3c(c(CC=C(C)C)c2O1)O[C@]12C(=C[C@@H]4C[C@H]1C(C)(C)O[C@@]2(C/C=C(/C)C(=O)O)C4=O)C3=O` [Gambogic acid], in test [1], the IC50 turned out to be 1.7 µM.

In turn, `CN1C(=O)[C@]2(Cc3cn([C@]45C[C@@]67SS[C@@](CO)(C(=O)N6[C@H]4Nc4ccccc45)N(C)C7=O)c4ccccc34)SS[C@@]1(CO)C(=O)N2C` [Chetomin] came in with an IC50 in test [1] of 2.9 µM.

`C[C@@H]1O[C@@H](O[C@H]2[C@H](O[C@H]3CO[C@@H](O[C@H]4CC[C@]5(C)[C@H]6CC[C@]78OC[C@@]9(CC[C@](C)(C=O)C[C@H]97)[C@H](O)C[C@@]8(C)[C@]6(C)CC[C@H]5C4(C)C)[C@H](O[C@@H]4O[C@H](CO)[C@@H](O)[C@H](O)[C@H]4O)[C@H]3O)O[C@H](CO)[C@@H](O)[C@@H]2O)[C@H](O)[C@H](O)[C@H]1O` [Ardisiacrispin B] gave a concentration for half-maximal inhibition (IC50) in test [1] of 5 µM.

Regarding `CC(C)(C)c1ccc(C(O)CCCN2CCC(C(O)(c3ccccc3)c3ccccc3)CC2)cc1` (centres unmarked) [Terfenadine], the concentration for half-maximal inhibition (IC50) in test [1] was found to be 6 µM.

Compound `Cc1cc2c(C(C)C)c(O)c(O)c(C=O)c2c(O)c1-c1c(C)cc2c(C(C)C)c(O)c(O)c(C=O)c2c1O` [Gossypol] registered an IC50 in test [1] of 5.2 µM.

As for `CN1C(=O)[C@]23CC4=CC=C[C@H](O)[C@H]4N2C(=O)[C@@]1(CO)SS3` [Gliotoxin], in test [1], the IC50 was determined as 2.8 µM. For the same compound, the “pERK levels (ERK activation)” value in test [2] is “inhibit RAS-dependent ERK activation”; in test [3] (1 hour treatment, immunoblot) it was “inhibit RAS-dependent ERK activation”.

As for `COc1cc(/C=C(\C#N)C(N)=O)cc(CSc2nc3ccccc3s2)c1O` [AG825], the “pERK levels (ERK activation)” value in test [4] was “pERK levels were reduced”; in test [2], “increased RAS-dependent ERK activation”; in test [3] (1 hour treatment, immunoblot), “increased RAS-dependent ERK activation”. The “BRAF/CRAF dimer formation (CRAF immunoprecipitation probed for BRAF)” value in test [3] (10 μmol/L for 1 hour) is “increase the detection of heterodimerized CRAF/BRAF complexes”.

Regarding `Clc1ccc(C(c2ccc(Cl)cc2)n2cc[n+](CC(OCc3ccc(Cl)cc3Cl)c3ccc(Cl)cc3Cl)c2)cc1` (centres unmarked) [Calmidazolium chloride], the concentration for half-maximal inhibition (IC50) in test [1] worked out at 3.6 µM. In addition, the “SPR binding to KRAS^G12D” value at KRAS^G12D is “non-selective and non-saturable binding”. The “SPR binding to CRAF-RBD” value on CRAF-RBD is “non-selective and non-saturable binding”.

As for Swinhopeptolide, the “SPR binding to KRAS^G12D” value on KRAS^G12D was “slow on/off rates and possible non-specific binding”. The “SPR binding to CRAF-RBD” value at CRAF-RBD is “slow on/off rates and possible non-specific binding”.

In turn, `CN1CCN(CCCN2c3ccccc3Sc3ccc(C(F)(F)F)cc32)CC1` [Trifluoperazine] had a half-inhibitory concentration (IC50) in test [1] of 14.3 µM.

`C/C=C(/C)C(=O)O[C@H]1C(C)=C2[C@H]([C@@H]1OC(=O)CCCCCCC)[C@@](C)(OC(C)=O)C[C@H](OC(=O)CCC)[C@@]1(O)[C@H]2OC(=O)[C@@]1(C)O` [Thapsigargin] had an IC50 in test [1] of 14 µM.

As for `CC(C)(C)CC(C)(C)NCC(O)COc1ccc(C(C)(C)c2ccc(OCC(O)CNC(C)(C)CC(C)(C)C)cc2)cc1.Cl` (centres unmarked) [NSC145366], the “pERK levels (ERK activation)” value in test [4] is on record as “suppressed pERK levels”; in test [2], “inhibited ERK activation”; in test [3] (1 hour treatment, immunoblot) it was “inhibited ERK activation”.

`COc1cc(CCN)c2c(c1OC)SSSSS2` [Varacin] came in with a half-maximal inhibitory concentration (IC50) in test [1] of 9.5 µM.

For `CN(C)CCOc1ccc(-c2nc(-c3ccncc3)c(-c3ccc4c(c3)CC/C4=N\O)[nH]2)cc1` [SB590885], in test [1] (0.5 and 1 μmol/L for 4 hours, normalized BRET signal), the “increase of the Halo-KRAS^Q61R/Nano-CRAF^WT interaction (BRET signal)” value is listed as “approximately 35%”.

Consider `CC(C)=C[C@H]1C[C@H](C)[C@]2(CC[C@]3(C)C[C@H]4[C@H](C(=O)C[C@@]4(C)O)/C(C=O)=C\C[C@H]32)O1` [Ophiobolin A], for which the IC50 in test [1] turned out to be 1.08 µM. In addition, the “SPR binding to KRAS or the CRAF-RBD” value in the test on KRAS^G12V or CRAF-RBD was “inability to detect binding”. In test [2], the “pERK levels (ERK activation)” value is “dose-dependent decrease”; the “pMEK levels (phosphorylation and activation of MEK)” value is on record as “dose-dependent decrease”; the “phosphorylation of endogenous CRAF on S338 (pS338-CRAF)” value is “reduced the phosphorylation of CRAF on S338”. In test [3] (1 hour treatment, immunoblot), the “pERK levels (ERK activation)” value is “reduced pERK levels in a dose-dependent manner” and the “phosphorylation of endogenous CRAF on S338 (pS338-CRAF)” value is “reduced the phosphorylation of CRAF on S338”.
